Source: ChEMBL document CHEMBL5579886, “Selective Degradation of MLK3 by a Novel CEP1347-VHL-02 PROTAC Compound Limits the Oncogenic Potential of TNBC” (J Med Chem, 2024)
Activity calls are given as the source filed them. No cut-off for these calls is given here.

Tests used:
[1] = biological target: T1, von Hippel-Lindau disease tumor suppressor/Mitogen-activated protein kinase kinase kinase 11 (Homo sapiens, UniProt Q16584+P40337); test: PROTAC activity at VHL/DOX-inducible MLK3 (unknown origin) overexpressed in human HCC1806 cells assessed as protein degradation at 0.25 uM incubated for 24 hrs by immunoblot analysis; type: cell-based
T1 sequence (P40337 whole entry, looked up): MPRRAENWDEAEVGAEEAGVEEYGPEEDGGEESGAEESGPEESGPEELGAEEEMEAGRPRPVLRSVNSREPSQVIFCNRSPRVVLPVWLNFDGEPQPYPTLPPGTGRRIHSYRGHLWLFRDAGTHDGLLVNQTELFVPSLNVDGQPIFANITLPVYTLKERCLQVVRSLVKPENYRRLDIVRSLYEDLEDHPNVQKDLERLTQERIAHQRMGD
T1 sequence (Q16584 whole entry, looked up): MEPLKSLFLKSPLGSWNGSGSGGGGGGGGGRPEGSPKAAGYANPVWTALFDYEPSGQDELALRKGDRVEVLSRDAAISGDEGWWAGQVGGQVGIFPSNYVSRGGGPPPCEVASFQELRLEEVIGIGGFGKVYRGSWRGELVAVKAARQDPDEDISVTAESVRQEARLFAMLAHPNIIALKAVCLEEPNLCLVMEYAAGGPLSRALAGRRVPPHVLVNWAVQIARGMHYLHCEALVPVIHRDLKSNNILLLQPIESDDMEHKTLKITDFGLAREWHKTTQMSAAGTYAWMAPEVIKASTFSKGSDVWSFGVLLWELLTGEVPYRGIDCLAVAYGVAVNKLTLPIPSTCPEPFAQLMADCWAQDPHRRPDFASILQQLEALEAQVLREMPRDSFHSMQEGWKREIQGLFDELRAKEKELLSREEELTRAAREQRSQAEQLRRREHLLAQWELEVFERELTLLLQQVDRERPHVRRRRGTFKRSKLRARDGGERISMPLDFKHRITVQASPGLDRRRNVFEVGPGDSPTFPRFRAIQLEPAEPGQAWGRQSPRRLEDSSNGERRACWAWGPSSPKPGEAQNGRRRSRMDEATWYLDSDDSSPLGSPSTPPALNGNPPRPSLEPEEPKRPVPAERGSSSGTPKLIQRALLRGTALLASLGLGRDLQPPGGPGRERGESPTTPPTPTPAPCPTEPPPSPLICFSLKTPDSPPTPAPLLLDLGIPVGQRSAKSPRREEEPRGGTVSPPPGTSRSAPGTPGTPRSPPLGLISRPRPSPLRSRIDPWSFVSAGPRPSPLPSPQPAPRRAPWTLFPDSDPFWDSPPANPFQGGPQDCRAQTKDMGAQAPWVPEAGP

[2] = biological target: T1, von Hippel-Lindau disease tumor suppressor/Mitogen-activated protein kinase kinase kinase 11; test: PROTAC activity at VHL/DOX-inducible MLK3 (unknown origin) overexpressed in human HCC1806 cells assessed as protein degradation at 0.5 uM measured after 2 hrs by immunoblot analysis relative to control; type: cell-based
Procedure, shortened: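 HCC1806 cells with DOX-inducible MLK3 were induced with 1 μg/mL DOX for 24 h, then treated at 0.5 μM for times from 2 to 24 h, with DMSO as control. MLK3 was measured by immunoblot of RIPA lysates with ECL detection.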

[3] = biological target: T2, von Hippel-Lindau disease tumor suppressor/Mitogen-activated protein kinase kinase kinase 9 (Homo sapiens) (UniProt P80192+P40337); test: PROTAC activity at VHL/DOX-inducible MLK1 (unknown origin) overexpressed in human A-375 cells assessed as protein degradation at 0.1 to 5 uM incubated for 24 hrs by immunoblot analysis; type: cell-based; conditions: dose 0.1-5 µM
T2 sequence (P40337 whole entry, looked up): as the sequence (P40337 whole entry, looked up) above
T2 sequence (P80192 whole entry, looked up): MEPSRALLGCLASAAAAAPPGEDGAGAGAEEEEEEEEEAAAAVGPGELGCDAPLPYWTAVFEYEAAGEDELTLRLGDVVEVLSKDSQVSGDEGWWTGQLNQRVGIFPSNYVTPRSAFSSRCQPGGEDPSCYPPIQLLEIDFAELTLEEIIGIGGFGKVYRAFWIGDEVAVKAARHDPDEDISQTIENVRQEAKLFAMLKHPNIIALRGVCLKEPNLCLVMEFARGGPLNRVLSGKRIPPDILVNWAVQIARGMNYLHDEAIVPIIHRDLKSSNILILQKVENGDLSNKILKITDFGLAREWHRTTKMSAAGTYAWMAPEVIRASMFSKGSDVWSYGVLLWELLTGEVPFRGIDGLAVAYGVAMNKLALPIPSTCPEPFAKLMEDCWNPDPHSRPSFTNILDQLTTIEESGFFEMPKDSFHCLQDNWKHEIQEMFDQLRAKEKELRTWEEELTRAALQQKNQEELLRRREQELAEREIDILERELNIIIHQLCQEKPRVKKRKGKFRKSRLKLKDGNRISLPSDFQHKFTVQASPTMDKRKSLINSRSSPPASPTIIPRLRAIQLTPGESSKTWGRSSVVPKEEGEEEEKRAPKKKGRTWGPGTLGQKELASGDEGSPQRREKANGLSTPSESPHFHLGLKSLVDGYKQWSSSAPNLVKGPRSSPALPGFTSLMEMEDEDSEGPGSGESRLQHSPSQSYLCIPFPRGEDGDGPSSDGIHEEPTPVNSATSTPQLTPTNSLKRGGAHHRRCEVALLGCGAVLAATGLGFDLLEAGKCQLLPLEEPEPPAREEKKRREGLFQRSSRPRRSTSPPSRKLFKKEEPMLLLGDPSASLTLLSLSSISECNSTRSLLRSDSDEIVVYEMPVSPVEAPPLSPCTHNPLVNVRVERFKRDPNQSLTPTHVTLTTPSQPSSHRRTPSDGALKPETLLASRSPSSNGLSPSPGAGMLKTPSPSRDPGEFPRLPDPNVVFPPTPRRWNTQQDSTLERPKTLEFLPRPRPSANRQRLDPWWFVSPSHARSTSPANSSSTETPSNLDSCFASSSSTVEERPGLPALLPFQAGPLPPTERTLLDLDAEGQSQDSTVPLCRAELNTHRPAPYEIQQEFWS
Procedure, shortened: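 A375 cells carried lentiviral DOX-inducible MLK1, MLK2 or MLK4 and were grown in RPMI-1640 with 10% FBS. Cells were seeded at 100 000/well and induced with 1 μg/mL DOX. After 24 h they were treated at 0.1–5 μM for 24 h, with DMSO as control. Levels were read by ECL immunoblot of RIPA lysates, with GAPDH or β-actin loading control.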

[4] = biological target: T1, von Hippel-Lindau disease tumor suppressor/Mitogen-activated protein kinase kinase kinase 11; test: PROTAC activity at VHL/MLK3 in human MCF7 cells assessed as protein degradation measured after 4 to 48 hrs by Western blot analysis; type: cell-based; conditions: dose 1.0 µM, time 4-48 hrs
Procedure, shortened: (§1)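 MCF-7 and MDA-MB-468 cells were seeded at 100 000/well and treated with 1 μM PROTAC for 4–48 h, with DMSO as control. MLK3 was quantified by immunoblot as percent remaining, and t1/2 of degradation was derived from the time course.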

[5] = biological target: T1, von Hippel-Lindau disease tumor suppressor/Mitogen-activated protein kinase kinase kinase 11; test: PROTAC activity at VHL/MLK3 in human MDA-MB-468 cells assessed as protein degradation measured after 4 to 48 hrs by Western blot analysis; type: cell-based; conditions: dose 1.0 µM, time 4-48 hrs; procedure, shortened: as §1
[6] = biological target: T1, von Hippel-Lindau disease tumor suppressor/Mitogen-activated protein kinase kinase kinase 11; test: PROTAC activity at VHL/MLK3 in human MDA-MB-468 cells assessed as protein degradation at 1 uM by Western blot analysis; type: cell-based; conditions: time 4-48 hrs, TDE = time-dependent effect
[7] = biological target: T1, von Hippel-Lindau disease tumor suppressor/Mitogen-activated protein kinase kinase kinase 11; test: PROTAC activity at VHL/MLK3 in human MDA-MB-468 cells assessed as protein degradation at 0.1 to 5 uM measured after 24 hrs by Western blot analysis relative to control; type: cell-based; conditions: dose 0.1-5 µM
Procedure, shortened: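 Endogenous MLK3: cells seeded at 100 000/well, treated next day for 24 h with PROTAC at 0.1–5 μM, DMSO control; immunoblot with GAPDH or β-actin loading control. Remaining MLK3 percentage plotted against concentration to derive DC50 and Dmax.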

[8] = biological target: T2, von Hippel-Lindau disease tumor suppressor/Mitogen-activated protein kinase kinase kinase 9 (Homo sapiens); test: PROTAC activity at VHL/MLK1 in human MCF7 cells assessed as protein degradation at 1 uM incubated for 24 hrs by immunoblot analysis; type: cell-based
Procedure, shortened: (§2)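 Endogenous MLK1, MLK2 or MLK4 levels in MCF-7 and MDA-MB-468 cells. Cells were grown in high-glucose DMEM with 10% FBS, seeded at 100 000 cells/well and treated the next day for 24 h, with DMSO as control. Lysis was in RIPA with protease inhibitor, followed by 10% SDS-PAGE, nitrocellulose transfer and ECL immunoblot with GAPDH or β-actin as loading control.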

[9] = biological target: T2, von Hippel-Lindau disease tumor suppressor/Mitogen-activated protein kinase kinase kinase 9 (Homo sapiens); test: PROTAC activity at VHL/MLK1 in human MDA-MB-468 cells assessed as protein degradation at 1 uM incubated for 24 hrs by immunoblot analysis; type: cell-based; procedure, shortened: as §2
[10] = biological target: T3, von Hippel-Lindau disease tumor suppressor/Mitogen-activated protein kinase kinase kinase 10 (Homo sapiens) (UniProt Q02779+P40337); test: PROTAC activity at VHL/MLK2 in human MDA-MB-468 cells assessed as protein degradation at 1 uM incubated for 24 hrs by immunoblot analysis; type: cell-based; procedure, shortened: as §2
T3 sequence (P40337 whole entry, looked up): as the sequence (P40337 whole entry, looked up) above
T3 sequence (Q02779 whole entry, looked up): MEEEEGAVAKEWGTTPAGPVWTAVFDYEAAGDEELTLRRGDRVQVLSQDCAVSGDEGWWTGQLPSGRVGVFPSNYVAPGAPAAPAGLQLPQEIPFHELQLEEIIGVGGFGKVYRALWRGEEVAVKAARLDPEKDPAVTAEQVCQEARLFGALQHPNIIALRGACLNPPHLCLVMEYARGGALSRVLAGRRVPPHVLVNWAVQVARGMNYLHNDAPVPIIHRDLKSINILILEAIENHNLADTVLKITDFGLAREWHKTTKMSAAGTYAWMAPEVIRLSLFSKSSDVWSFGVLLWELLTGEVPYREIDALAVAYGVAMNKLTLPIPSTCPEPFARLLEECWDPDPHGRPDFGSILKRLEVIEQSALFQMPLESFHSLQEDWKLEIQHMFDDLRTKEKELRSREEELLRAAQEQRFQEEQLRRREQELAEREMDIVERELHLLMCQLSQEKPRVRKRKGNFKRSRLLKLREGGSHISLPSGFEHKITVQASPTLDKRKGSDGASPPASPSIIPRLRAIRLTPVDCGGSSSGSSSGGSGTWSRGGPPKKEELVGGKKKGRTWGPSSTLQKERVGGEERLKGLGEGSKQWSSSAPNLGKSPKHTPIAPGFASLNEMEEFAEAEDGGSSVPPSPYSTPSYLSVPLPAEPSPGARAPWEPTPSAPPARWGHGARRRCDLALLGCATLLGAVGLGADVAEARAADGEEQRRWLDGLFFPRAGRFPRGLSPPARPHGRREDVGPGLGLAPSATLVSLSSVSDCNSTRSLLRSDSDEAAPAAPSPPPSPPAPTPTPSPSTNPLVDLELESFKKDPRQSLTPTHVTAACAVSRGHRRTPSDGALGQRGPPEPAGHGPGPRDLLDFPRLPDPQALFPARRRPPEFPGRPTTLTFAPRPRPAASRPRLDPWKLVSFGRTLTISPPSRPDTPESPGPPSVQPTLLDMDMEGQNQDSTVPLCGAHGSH

[11] = biological target: T3, von Hippel-Lindau disease tumor suppressor/Mitogen-activated protein kinase kinase kinase 10 (Homo sapiens); test: PROTAC activity at IAP/MLK2 in human MCF7 cells assessed as protein degradation at 1 uM incubated for 24 hrs by immunoblot analysis; type: cell-based; procedure, shortened: as §2
[12] = biological target: T4, von Hippel-Lindau disease tumor suppressor/Mitogen-activated protein kinase kinase kinase 21 (Homo sapiens) (UniProt P40337+Q5TCX8); test: PROTAC activity at IAP/MLK4 in human MCF7 cells assessed as protein degradation at 1 uM incubated for 24 hrs by immunoblot analysis; type: cell-based; procedure, shortened: as §2
T4 sequence (P40337 whole entry, looked up): as the sequence (P40337 whole entry, looked up) above
T4 sequence (Q5TCX8 whole entry, looked up): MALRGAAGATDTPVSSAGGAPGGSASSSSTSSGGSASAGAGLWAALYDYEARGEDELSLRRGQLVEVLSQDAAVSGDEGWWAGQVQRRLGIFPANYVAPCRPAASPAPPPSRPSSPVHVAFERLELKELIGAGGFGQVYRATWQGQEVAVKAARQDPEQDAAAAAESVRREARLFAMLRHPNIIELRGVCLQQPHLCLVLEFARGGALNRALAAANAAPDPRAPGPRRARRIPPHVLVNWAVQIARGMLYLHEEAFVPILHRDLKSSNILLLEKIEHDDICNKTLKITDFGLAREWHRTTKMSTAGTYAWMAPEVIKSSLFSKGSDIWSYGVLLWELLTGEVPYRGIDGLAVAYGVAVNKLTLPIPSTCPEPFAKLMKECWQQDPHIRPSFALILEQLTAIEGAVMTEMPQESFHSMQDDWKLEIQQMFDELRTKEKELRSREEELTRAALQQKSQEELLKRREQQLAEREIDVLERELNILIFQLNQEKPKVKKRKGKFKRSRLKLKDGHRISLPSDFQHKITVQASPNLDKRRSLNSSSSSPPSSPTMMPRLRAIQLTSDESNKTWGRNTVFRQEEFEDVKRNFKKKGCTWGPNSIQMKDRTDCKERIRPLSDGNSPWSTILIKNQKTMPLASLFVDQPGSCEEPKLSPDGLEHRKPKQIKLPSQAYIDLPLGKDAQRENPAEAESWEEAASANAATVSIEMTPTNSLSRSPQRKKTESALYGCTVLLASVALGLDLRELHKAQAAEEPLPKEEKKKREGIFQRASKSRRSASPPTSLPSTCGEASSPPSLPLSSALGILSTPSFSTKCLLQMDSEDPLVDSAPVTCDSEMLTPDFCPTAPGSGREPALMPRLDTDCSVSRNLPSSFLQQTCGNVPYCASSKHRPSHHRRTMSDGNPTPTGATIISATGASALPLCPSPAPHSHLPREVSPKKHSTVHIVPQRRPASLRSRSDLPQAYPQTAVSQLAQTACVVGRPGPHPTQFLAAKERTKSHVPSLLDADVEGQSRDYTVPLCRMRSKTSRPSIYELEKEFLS

[13] = biological target: T2, von Hippel-Lindau disease tumor suppressor/Mitogen-activated protein kinase kinase kinase 9 (Homo sapiens); test: PROTAC activity at IAP/MLK1 in human MDA-MB-468 cells assessed as protein degradation at 1 uM incubated for 24 hrs by immunoblot analysis; type: cell-based; procedure, shortened: as §2
[14] = biological target: T4, von Hippel-Lindau disease tumor suppressor/Mitogen-activated protein kinase kinase kinase 21 (Homo sapiens); test: PROTAC activity at IAP/MLK4 in human MDA-MB-468 cells assessed as protein degradation at 1 uM incubated for 24 hrs by immunoblot analysis; type: cell-based; procedure, shortened: as §2
[15] = system: MCF7; test: Inhibition of colony formation in human MCF7 cells at 1 uM incubated for 15 days by crystal violet staining based analysis; type: functional, cell-based; conditions: time 15.0 day
Procedure, shortened: (§3)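 5000 cells per 6 cm plate in triplicate with 1 μM PROTAC or DMSO, medium changed every 5 days; colonies stained with crystal violet after 14–15 days. Three independent experiments, mean ± SD, unpaired t-test against control.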

[16] = system: MDA-MB-468; test: Inhibition of colony formation in human MDA-MB-468 cells at 1 uM incubated for 15 days by crystal violet staining based analysis; type: functional, cell-based; conditions: time 15.0 day; procedure, shortened: as §3
[17] = system: MDA-MB-468; test: Induction of cell cycle arrest at G2/M phase in human MDA-MB-468 cells at 1 uM measured after 48 hrs by PI staining based flow cytometry; type: functional
Procedure, shortened: (§4)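 Cells seeded at 50 000/well, exposed to 1 μM PROTAC or DMSO for 48 h, trypsinized, fixed in ice-cold methanol and held at –20 °C; next day stained with PI/RNase solution and read by flow cytometry. Two independent experiments.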

[18] = system: MCF7; test: Effect on cell cycle in human MCF7 cells at 1 uM measured after 48 hrs by PI staining based flow cytometry; type: functional; procedure, shortened: as §4
[19] = system: MCF7; test: Inhibition of cell migration in human MCF7 cells at 1 uM incubated for 24 hrs by transwell assay; type: functional, cell-based
Procedure, shortened: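 Boyden inserts, 8 μm pores: 200 000 cells in serum-free DMEM with 1 μM PROTAC or DMSO, 20% FBS DMEM below as chemoattractant, 24 h at 37 °C, 5% CO2. Migrated cells fixed, crystal violet stained and counted by image analysis; at least three repeats.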

[20] = biological target: T1, von Hippel-Lindau disease tumor suppressor/Mitogen-activated protein kinase kinase kinase 11; test: PROTAC activity at VHL/MLK3 in human MCF7 cells assessed as protein degradation at 1 uM measured after 24 hrs by immunoblot analysis
[21] = biological target: T1, von Hippel-Lindau disease tumor suppressor/Mitogen-activated protein kinase kinase kinase 11; test: PROTAC activity at VHL/MLK3 in human MDA-MB-468 cells assessed as protein degradation at 1 uM measured after 24 hrs by immunoblot analysis

In the case of `CCSCc1ccc2c(c1)c1c3c(c4c5cc(CSCC)ccc5n5c4c1n2[C@H]1C[C@](O)(C(=O)NCCOCCOCCOCC(=O)N[C@H](C(=O)N2C[C@H](O)C[C@H]2C(=O)N[C@@H](C)c2ccc(-c4scnc4C)cc2)C(C)(C)C)[C@]5(C)O1)CNC3=O`, the Activity [1] is reported as “Active”, the Activity [2] is reported as 100% and the Activity [3] is reported as “inactive”. The Activity [4] was “Dose-Dependent Effect”, the Activity [5] was “Dose-Dependent Effect” and the Activity [6] was “Tde”. For the same compound, the Emax [7] was 63%, the Activity [8] was “inactive” and the Activity [9] was “inactive”. For the same compound, the Activity [10] was “inactive”, the Activity [11] was “inactive” and the Activity [12] was “inactive”. The Activity [13] was “inactive”, the Activity [14] was “inactive” and the inhibition [15] was “inactive”. The inhibition [16] was “Active”, the Activity [17] was “Active” and the Activity [18] was “inactive”. For the same compound, the inhibition [19] was “inactive”, the Activity [20] was “Active” and the Activity [21] was “Active”.
